Legend:
[1] = DPPH radical scavenging assay; settings: for Inhibition% ± SEM: DPPH, measured at 400 μM, 3 repetitions; for EC50: DPPH radical scavenging
Outline: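 DPPH solution (110 μM) mixed with samples at various concentrations and kept in the dark for 30 min. Absorbance read at 517 nm. Percent inhibition and EC50 calculated from absorbance changes. Each concentration run in triplicate.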

[2] = target: tyrosinase enzyme (Agaricus bisporus, UniProt C7FF04); test: Kinetic study of tyrosinase inhibition; type: biochemical; settings: Lineweaver-Burk plot, L-DOPA substrate; Km increased, Vmax constant
tyrosinase enzyme, sequence (C7FF04 2-392): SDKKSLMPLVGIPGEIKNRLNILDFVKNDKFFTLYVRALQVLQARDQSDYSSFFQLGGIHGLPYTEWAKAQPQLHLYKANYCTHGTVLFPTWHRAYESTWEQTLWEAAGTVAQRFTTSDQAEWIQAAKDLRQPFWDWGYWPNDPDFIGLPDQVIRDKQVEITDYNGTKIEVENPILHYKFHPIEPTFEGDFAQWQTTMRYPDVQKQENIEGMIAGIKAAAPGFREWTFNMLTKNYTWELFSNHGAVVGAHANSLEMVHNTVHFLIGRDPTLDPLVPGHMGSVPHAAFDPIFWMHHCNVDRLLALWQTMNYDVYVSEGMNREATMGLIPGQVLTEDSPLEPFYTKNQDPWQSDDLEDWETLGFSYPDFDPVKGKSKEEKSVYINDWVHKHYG

Structure (SMILES) | Inhibition% ± SEM [1] | type of inhibition [2] | EC50 [1]
Cc1c(O)c(=O)ccn1-c1cccc(C(=O)N/N=C/c2ccc(O)c(O)c2)c1 [Compound 6a, (E)-N'-(3,4-dihydroxybenzylidene)-3-(3-hydroxy-2-methyl-4-oxopyridin-1(4H)-yl) benzohydrazide] | 90.06 ± 3.75% |  | 
COc1cc(/C=N/NC(=O)c2cccc(-n3ccc(=O)c(O)c3C)c2)ccc1O [Compound 6b, (E)-3-(3-Hydroxy-2-methyl-4-oxopyridin-1(4H)-yl)-N'-(4-hydroxy-3-methoxybenzylidene)benzohydrazide] | 84.64 ± 2.68% | competitive inhibitor | 
COc1cccc(/C=N/NC(=O)c2cccc(-n3ccc(=O)c(O)c3C)c2)c1O [Compound 6c, (E)-3-(3-Hydroxy-2-methyl-4-oxopyridin-1(4H)-yl)-N'-(2-hydroxy-3-methoxybenzylidene) benzohydrazide] | 48.06 ± 2.25% |  | > 400 µM
COc1cc(OC)c(/C=N/NC(=O)c2cccc(-n3ccc(=O)c(O)c3C)c2)c(OC)c1 [Compound 6d, (E)-3-(3-Hydroxy-2-methyl-4-oxopyridin-1(4H)-yl)-N'-(2,4,6-trimethoxybenzylidene)benzohydrazide] | 35.16 ± 1.37% |  | > 400 µM
Cc1c(O)c(=O)ccn1-c1cccc(C(=O)N/N=C/c2ccccc2Br)c1 [Compound 6e, (E)-N'-(2-bromobenzylidene)-3-(3-hydroxy-2-methyl-4-oxopyridin-1(4H)-yl)benzohydrazide] | 19.59 ± 1.76% |  | > 400 µM
Cc1c(O)c(=O)ccn1-c1cccc(C(=O)N/N=C/c2ccccc2C(=O)O)c1 [Compound 6f, (E)-2-((2-(3-(3-Hydroxy-2-methyl-4-oxopyridin-1(4H)-yl)benzoyl) hydrazono)methyl) benzoic acid] | 35.01 ± 5.71% |  | > 400 µM
Cc1c(O)c(=O)ccn1-c1cccc(C(=O)N/N=C/c2cccc(Cl)c2)c1 [Compound 6g, (E)-N'-(3-chlorobenzylidene)-3-(3-hydroxy-2-methyl-4-oxopyridin-1(4H)-yl) benzohydrazide] | 44.20 ± 2.41% |  | > 400 µM
Cc1c(O)c(=O)ccn1-c1cccc(C(=O)NN=Cc2c(Cl)cccc2Cl)c1 [Compound 6h, N'-(2,6-dichlorobenzylidene)-3-(3-hydroxy-2-methyl-4-oxopyridin-1(4H)-yl)benzohydrazide] | 44.55 ± 0.91% |  | > 400 µM
Cc1c(O)c(=O)ccn1-c1cccc(C(=O)N/N=C/c2cc(Cl)ccc2[N+](=O)[O-])c1 [Compound 6i, (E)-N'-(5-chloro-2-nitrobenzylidene)-3-(3-hydroxy-2-methyl-4-oxopyridin-1(4H)-yl)benzohydrazide] | 67.65 ± 0.85% |  | 174 µM
Cc1c(O)c(=O)ccn1-c1cccc(C(=O)N/N=C/Cc2ccccc2)c1 [Compound 6j, (E)-3-(3-Hydroxy-2-methyl-4-oxopyridin-1(4H)-yl)-N'-(2-phenylethylidene)benzohydrazide] | 68.59 ± 1.14% |  | 
O=c1c(O)c(-c2ccc(O)c(O)c2)oc2cc(O)cc(O)c12 [Quercetin, reference compound] |  |  | 8.98 ± 0.05 µM

Source: publication PMC11336475 (Heliyon, 2024)
